Results on 14 compounds are retold here after ChEMBL document CHEMBL1137547, “Synthesis and antifungal activities of novel 2-aminotetralin derivatives” (2007).

Converted amounts (≈) assume the structure as drawn.

What all share (type): functional
Assay [1] has as its system Aspergillus fumigatus. Description: Antifungal activity against Aspergillus fumigatus. The procedure, abridged: (§1)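 NCCLS broth serial dilution in RPMI 1640 buffered with 0.165 M MOPS. Compounds were dissolved in DMSO and serially diluted in medium. Strains came from ATCC or clinical isolates. The growth MIC for filamentous fungi was read at 7 d, taken as the lowest concentration giving ≥80% turbidity inhibition versus the growth control.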

For assay [2], the system named is Candida albicans. Nature of the assay: Antifungal activity against Candida albicans after 24 hrs. The procedure, abridged:
(§2)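 Candida yeasts were tested by NCCLS microdilution in RPMI 1640 buffered with 0.165 M MOPS and incubated at 35 °C. Compounds were dissolved in DMSO and serially diluted in medium. Isolates came from ATCC or the clinic. The MIC was read at 24 h as the lowest concentration achieving ≥80% growth inhibition versus the control.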

For assay [3], the system named is Cryptococcus neoformans. Description: Antifungal activity against Cryptococcus neoformans after 72 hrs. The procedure, abridged: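 Cryptococcus neoformans was tested by NCCLS serial dilution in MOPS-buffered (0.165 M) RPMI 1640 at 35 °C. Compounds were dissolved in DMSO and diluted in medium. The MIC was read at 72 h as the lowest concentration giving turbidity inhibition of ≥80% relative to the growth control.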

The test system of assay [4] is Trichophyton rubrum. Description: Antifungal activity against Trichophyton rubrum. The procedure, abridged: (§3)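 Dermatophytes were tested by NCCLS serial dilution in RPMI 1640 with 0.165 M MOPS and incubated at 28 °C. Compounds were dissolved in DMSO and diluted in medium. Strains came from ATCC or clinical isolates. The MIC was read at 7 d as the lowest concentration reducing turbidity by ≥80% relative to the drug-free control.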

Assay [5] concerns Microsporum. Nature of the assay: Antifungal activity against Microsporum gypseum. The procedure, abridged:
as §3

In assay [6] the test system is Candida parapsilosis. Description: Antifungal activity against Candida parapsilosis after 24 hrs. The settings on record: Lodderomyces parapsilosis. The procedure, abridged:
as §2

The test system of assay [7] is Fonsecaea compacta. Description: Antifungal activity against Fonsecaea compacta. The procedure, abridged: as §1

One may read the MIC as the lowest concentration that inhibits growth of the organism. On to `CCCCCCCCCCCCCCCCCCNC1CCc2c(cccc2OC)C1` (stereo not drawn), for which the MIC is greater than 64 µM in assay [1]; greater than 64 µM in assay [2]; greater than 64 µM in assay [3]; 32 µM (≈ 13.8 µg/mL) in assay [4]; 16 µM (≈ 6.88 µg/mL) in assay [5]; greater than 64 µM in assay [6]. In addition, in assay [7], the MIC came out at 64 µM (≈ 27.5 µg/mL).
As for `CCCCCCCCCCCCCCCCCCNC1CCc2cc(OC)ccc2C1` (stereo not drawn), the MIC in assay [1] was greater than 64 µM; in assay [2] it was 64 µM (≈ 27.5 µg/mL); in assay [3] it was greater than 64 µM; in assay [4], 8 µM (≈ 3.44 µg/mL); in assay [5], greater than 64 µM; in assay [6], greater than 64 µM. For the same compound, in assay [7], the MIC was greater than 64 µM.
Consider `CCCCCCCCCCCCCCCCCCNC1CCc2ccc(OC)cc2C1` (stereo not drawn), for which the MIC in assay [1] is greater than 64 µM; in assay [2] it was greater than 64 µM; in assay [3], greater than 64 µM; in assay [4] it was 8 µM (≈ 3.44 µg/mL); in assay [5], 64 µM (≈ 27.5 µg/mL); in assay [6], greater than 64 µM. For the same compound, the minimal inhibitory concentration (MIC) in assay [7] was greater than 64 µM.
As to `CCCCCCCCCCCCCCCCCCNC1CCc2cccc(OC)c2C1` (stereo not drawn), the MIC in assay [1] was greater than 64 µM; in assay [2], greater than 64 µM; in assay [3], 64 µM (≈ 27.5 µg/mL); in assay [4], 2 µM (≈ 0.859 µg/mL); in assay [5] it was 64 µM (≈ 27.5 µg/mL); in assay [6], greater than 64 µM. The compound also yielded an MIC in assay [7] greater than 64 µM.
For the compound `CCCCCCCCCCCCCCCCCCNC1CCc2c(O)cccc2C1` (stereo not drawn), the MIC is greater than 64 µM in assay [1]; 64 µM (≈ 26.6 µg/mL) in assay [2]; greater than 64 µM in assay [3]; 16 µM (≈ 6.65 µg/mL) in assay [4]; greater than 64 µM in assay [5]; greater than 64 µM in assay [6]. Moreover, the MIC in assay [7] is greater than 64 µM.
For the compound `CCCCCCCCCCCCCCCCCCNC1CCc2cc(O)ccc2C1` (stereo not drawn), the MIC in assay [1] is greater than 64 µM; in assay [2], 32 µM (≈ 13.3 µg/mL); in assay [3], greater than 64 µM; in assay [4] it was 8 µM (≈ 3.33 µg/mL); in assay [5] it was 64 µM (≈ 26.6 µg/mL); in assay [6], greater than 64 µM. For the same compound, the minimal inhibitory concentration (MIC) in assay [7] was greater than 64 µM.
Consider `CCCCCCCCCCCCCCCCCCNC1CCc2ccc(O)cc2C1` (stereo not drawn), for which the MIC in assay [1] was greater than 64 µM; in assay [2], 16 µM (≈ 6.65 µg/mL); in assay [3] it was greater than 64 µM; in assay [4] it was 2 µM (≈ 0.831 µg/mL); in assay [5], greater than 64 µM; in assay [6] it was greater than 64 µM. Also, in assay [7], 64 µM (≈ 26.6 µg/mL) was the least that counted as inhibitory (MIC).
With `Oc1cccc2c1CCC(Nc1ccccc1)C2` (stereo not drawn), the MIC in assay [1] is greater than 64 µM; in assay [2], greater than 64 µM; in assay [3] it was greater than 64 µM; in assay [4], 8 µM (≈ 1.91 µg/mL); in assay [5], greater than 64 µM; in assay [6], greater than 64 µM. The same compound returned an MIC in assay [7] greater than 64 µM.
For the compound `COc1cccc2c1CCC(Nc1ccccc1)C2` (stereo not drawn), the MIC is greater than 64 µM in assay [1]; greater than 64 µM in assay [2]; greater than 64 µM in assay [3]; 2 µM (≈ 0.507 µg/mL) in assay [4]; 32 µM (≈ 8.11 µg/mL) in assay [5]; greater than 64 µM in assay [6]. For the same compound, the MIC in assay [7] was greater than 64 µM.
For `COc1ccc2c(c1)CCC(Nc1ccccc1)C2` (stereo not drawn), the MIC in assay [1] is greater than 64 µM; in assay [2] it was greater than 64 µM; in assay [3], greater than 64 µM; in assay [4] it was 0.5 µM (≈ 0.127 µg/mL); in assay [5], 32 µM (≈ 8.11 µg/mL); in assay [6], greater than 64 µM. In addition, the MIC in assay [7] is greater than 64 µM.
With `COc1ccc2c(c1)CC(Nc1ccccc1)CC2` (stereo not drawn), the MIC in assay [1] is greater than 64 µM; in assay [2], greater than 64 µM; in assay [3], 64 µM (≈ 16.2 µg/mL); in assay [4], 4 µM (≈ 1.01 µg/mL); in assay [5], 64 µM (≈ 16.2 µg/mL); in assay [6], greater than 64 µM. In assay [7], this compound gave an MIC greater than 64 µM.
On to `Oc1cccc2c1CC(Nc1ccccc1)CC2` (stereo not drawn), for which the MIC in assay [1] was greater than 64 µM; in assay [2] it was greater than 64 µM; in assay [3], 32 µM (≈ 7.66 µg/mL); in assay [4] it was 4 µM (≈ 0.957 µg/mL); in assay [5], 32 µM (≈ 7.66 µg/mL); in assay [6] it was greater than 64 µM. It took 64 µM (≈ 15.3 µg/mL) to inhibit growth in assay [7] (MIC).
Consider `CCCCCCCCCCCCCCNC1CCc2c(cccc2OC)C1` (stereo not drawn), for which the MIC in assay [1] is greater than 64 µM; in assay [2] it was greater than 64 µM; in assay [3] it was 32 µM (≈ 12 µg/mL); in assay [4], 8 µM (≈ 2.99 µg/mL); in assay [5] it was greater than 64 µM; in assay [6], greater than 64 µM. In assay [7], the MIC is 64 µM (≈ 23.9 µg/mL).
As to `CCCCCCCCCCCCCCNC1CCc2ccc(OC)cc2C1` (stereo not drawn), the MIC in assay [1] was greater than 64 µM; in assay [2], 4 µM (≈ 1.49 µg/mL); in assay [3], 16 µM (≈ 5.98 µg/mL); in assay [4], 0.0625 µM (≈ 0.0234 µg/mL); in assay [5], 4 µM (≈ 1.49 µg/mL); in assay [6], greater than 64 µM. Inhibition of growth in assay [7] (MIC) required 64 µM (≈ 23.9 µg/mL).
